Screening data as filed in PubChem.
Most compounds without a hit are left out; they make up all but 1.4% or so of the library.
PfG6PD inh = PfG6PD (Plasmodium falciparum) enzyme inhibition; PfGluPho enzyme, NADPH resazurin-diaphorase fluorescence; inhibition, % at 20 µM; 0.78% of 350,000 active; AID 504690;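 active means inhibition reaching at least a set limit at 20 µM in the primary screen, cut at about 59% in these data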;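 further: 0% = DMSO wells with substrate and 100% = DMSO wells lacking glucose-6-phosphate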
APOBEC3A inh = blocks human APOBEC3A ssDNA deamination; recombinant A3A, FAM/TAMRA ssDNA deamination fluorescence; inhibition, % at 20 µM; P31941; AID 493011; 0.41% of 330,000 active;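 active means at least 40% inhibition at 20 µM here, with at most 30% in a related deaminase screen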;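 further: plate controls were A3A with DMSO for no effect and wells lacking A3A enzyme for full effect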
Target sequence (P31941 whole entry, looked up): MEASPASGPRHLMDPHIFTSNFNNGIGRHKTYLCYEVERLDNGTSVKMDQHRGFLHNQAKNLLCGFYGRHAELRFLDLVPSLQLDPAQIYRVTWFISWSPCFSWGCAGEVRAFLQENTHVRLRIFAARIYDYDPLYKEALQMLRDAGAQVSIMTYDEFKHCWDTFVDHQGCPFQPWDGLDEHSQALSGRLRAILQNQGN
HKDC1 inhibitor = HKDC1 (human) hexokinase inhibition; recombinant HKDC1, G6PDH/diaphorase resazurin coupled fluorescence; Q2TB90; 0.16% of 340,000 active; inhibition, % at 20 µM;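 active means inhibition above about 35% when tested at 20 µM, limit read from the data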;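 further: plate controls were DMSO wells with enzyme for no effect and DMSO wells lacking enzyme for full effect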
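test system = in-house recombinant HK5 (HKDC1) enzyme | amount = HKDC1 at 5 µg/mL | control set = DMSO-enzyme wells negative, buffer-substituted wells positive | compound = one dose of 20 µM, 1% DMSO | schedule = reaction time 90 min, room temperature, protected from light | technique = resorufin fluorescence at 613 nm | reagent = glucose with 1 mM ATP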
iPSC survival up = increases survival of single human iPS cells; hiPSC single-cell survival, ATPlite luminescence; 100% = ROCK inhibitor wells, 0% = DMSO; survival enhancement, % at 20 µM; 0.044% of 360,000 active; AID 602274; in the data active means survival enhancement above about 18%;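 further: cells exposed to compounds for 16 hours before the ATP read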
A3G deaminase = blocks human APOBEC3G single-stranded DNA deamination | Q9HC16 | recombinant A3G, ssDNA deamination FAM/TAMRA fluorescence | inhibition, % at 20 µM | 0.28% of 330,000 active | AID 493012;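 active means inhibition of at least 40% at 20 µM, with no more than 30% in the related APOBEC3A deaminase screen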;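 further: plate controls were DMSO wells with A3G for no effect and wells lacking A3G enzyme for full effect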
Target sequence (Q9HC16 whole entry, looked up): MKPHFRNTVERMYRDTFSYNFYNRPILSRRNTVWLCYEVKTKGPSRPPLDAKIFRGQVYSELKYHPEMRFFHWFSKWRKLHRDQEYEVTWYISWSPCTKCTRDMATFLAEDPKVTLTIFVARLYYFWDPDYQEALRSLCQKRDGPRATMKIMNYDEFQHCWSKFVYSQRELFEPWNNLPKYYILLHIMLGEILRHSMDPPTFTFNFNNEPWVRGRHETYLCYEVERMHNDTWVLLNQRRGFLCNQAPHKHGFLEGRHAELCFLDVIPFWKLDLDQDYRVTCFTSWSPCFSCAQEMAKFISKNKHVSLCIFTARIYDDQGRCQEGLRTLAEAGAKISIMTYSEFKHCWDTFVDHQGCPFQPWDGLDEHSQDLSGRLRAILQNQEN
PfGluPho conf = confirmation of Plasmodium falciparum G6PD inhibitors; shares compounds with PfG6PD inh; recombinant PfGluPho, NADPH-diaphorase-resazurin fluorescence; inhibition, % at 20 µM; 34% of 2,400 active;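 active means inhibition of at least 50% at 20 µM in any single replicate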;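 further: 0% = DMSO with substrate and 100% = DMSO lacking glucose-6-phosphate substrate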
Diaph ctr 10uM = inhibits diaphorase or oxidizes, flagging false PfG6PD hits | shares compounds with PfG6PD inh | diaphorase-coupled resazurin reduction, fluorescence, NADPH 10 uM | inhibition, % at 20 µM | 39% of 820 active;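 active means average inhibition reaching 50% or more with the compound at 20 µM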;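 further: resorufin red fluorescence formed as diaphorase reduces resazurin using NADPH; 0% = DMSO with enzyme and 100% = DMSO without enzyme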
Diaph ctr 30uM = counter-screen for P. falciparum G6PD inhibitors: diaphorase inhibitors, oxidizers | shares compounds with PfG6PD inh | Diaphorase/resazurin coupled assay, resorufin fluorescence, 30 uM NADPH | inhibition, % at 20 µM | 29% of 820 active | AID 504863;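 active means inhibition averaging 50% or more, tested at 20 µM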;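 further: 0% = DMSO with enzyme and 100% = DMSO wells lacking diaphorase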
Numbers without * were called inactive; x = no result given.

SMILES | PfG6PD inh | APOBEC3A inh | HKDC1 inhibitor | iPSC survival up | A3G deaminase | PfGluPho conf | others
COc1ccc(CNC(=O)c2sc(=S)n(-c3ccccc3)c2N)cc1 | 61* | -2 | -6 | 1 | 31 | 41
O=C(Nc1ccccn1)c1cc2ccccc2cc1O | 67* | 1 | 7 | 0 | -3 | 22
CN(Cc1ccccc1)S(=O)(=O)c1nnc(NC(=O)c2ccccc2)s1 | 44 | -3 | -1 | 0 | 2 | x
N#Cc1ccc2sn(-c3ccccc3)c(=O)c2c1 | 126* | x | x | 2 | x | 107* | Diaph ctr 10uM=-11;Diaph ctr 30uM=8
COc1ccc(-n2c(C)cc(/C=N/Nc3nnc(C)n3N)c2C)cc1 | 66* | 0 | 4 | 3 | -2 | 44
CC[n+]1c(/C=C/N(C)c2ccccc2)oc2ccc(Cl)cc21 | 29 | -2 | -19 | -1 | -6 | x
Cc1ccc(S(=O)(=O)NCC(c2ccc3c(c2)OCO3)N2CCN(c3ccccc3)CC2)cc1 (stereo not drawn) | 11 | -6 | 2 | 5 | -5 | x
Cc1cccc(NC(=O)CSCC(=O)Nc2cc(S(=O)(=O)N3CCOCC3)ccc2OC(C)C)c1 | 1 | -1 | 0 | 0 | -10 | x
CCN(CC)C(=O)c1cccc(-c2csc(C(NC(C)=O)c3cccc(OC)c3)n2)c1 (stereo not drawn) | x | x | x | 0 | x | x
Cc1ccc(N2CCN(C(=S)c3ccc(-c4ccccc4[N+](=O)[O-])o3)CC2)cc1 | 60* | -2 | 11 | 2 | 2 | 29
Cc1c(Cl)cnc(NC(=O)COC(=O)/C=C/c2ccco2)c1Cl | 27 | 20 | 1 | 1 | 7 | x
Clc1ccc2nc(SCc3nnc(-c4ccccc4)o3)[nH]c2c1 | 113* | -4 | 8 | 2 | -7 | 44
Cc1cccc(N2CCN(C(=O)c3cc(COc4ccc(F)c(F)c4)on3)CC2)n1 | 11 | -2 | 0 | 0 | -6 | x
O=C(N/N=C/c1cccc([N+](=O)[O-])c1)c1ccccc1-n1cccc1 | 63* | 0 | -10 | -1 | -4 | 44
Cc1ccc2nc(Cl)c(/C=N/Nc3ccc(C(=O)O)cc3)cc2c1 | 60* | 0 | 10 | -1 | -6 | 32
CCc1nc2ccc(C(=O)Nc3cccc(OC)c3)cn2c1N(CC)Cc1cccc(Br)c1 | x | x | x | -1 | x | x
ClC(Cl)(c1nnnn1-c1ccccc1)c1nnnn1-c1ccccc1 | 88* | x | 8 | -1 | x | 78* | Diaph ctr 10uM=-8;Diaph ctr 30uM=-6
CCOc1ccccc1NC(=O)CCCNC(=O)Cn1cnc2sc(C)c(C)c2c1=O | 67* | -3 | -4 | 0 | -13 | 45
O=C(O)c1cccc(Nc2ncnc3c2cnn3-c2ccccc2)c1 | -13 | -5 | 1 | 2 | -8 | x
CN(C(=S)Nc1ccccc1)c1ccccc1 | 4 | 1 | 10 | 0 | -1 | x
c1ccc(Cc2nnc3n2N=C(c2ccccc2)CS3)cc1 | 61* | -4 | -1 | 2 | -7 | 22
O=C(O)/C=C\c1cc2c(cc1[N+](=O)[O-])OCO2 | -3 | 3 | -7 | 1 | 19 | x
CCOC(=O)COn1c(-c2cccc(Cl)c2)nc2ccc([N+](=O)[O-])cc21 | 110* | 0 | -1 | 1 | 4 | -16
O=C(O)c1cccc(N2C(=O)C=CC2=O)c1 | 76* | x | x | 0 | x | 76* | Diaph ctr 10uM=14;Diaph ctr 30uM=13
CCCS(=O)(=O)NC(=O)C1(C)CCCN(C(=O)c2ccc(C(=O)OC)cc2)C1 (stereo not drawn) | x | x | x | 0 | x | x
SMILES | PfG6PD inh | APOBEC3A inh | HKDC1 inhibitor | iPSC survival up | A3G deaminase | PfGluPho conf | others
O=C(c1ccccc1)N1CCN(C2c3cccc4cccc(c34)C2NS(=O)(=O)c2ccccc2)CC1 (stereo not drawn) | -29 | 1 | -34 | 2 | 5 | x
CCn1c(NC(=O)c2ccccc2F)c(-c2cccs2)c(=O)c2ccccc21 | 0 | -4 | -4 | 1 | -6 | x
N#CC(C#N)=C1C=CC=CN1/C(=C\c1ccccc1Cl)C(=O)c1ccccc1 | 78* | x | 7 | -1 | x | 57* | Diaph ctr 10uM=-5;Diaph ctr 30uM=-2
CNc1nc(N)nc(OC(C(F)(F)F)C(F)(F)F)n1 | 1 | -2 | -10 | -2 | -12 | x
CCc1c(C)nc2c(Br)cccc2c1SCCC#N | 59* | -4 | -1 | 4 | -3 | -5
COC(=O)CCC(=O)OC1(C)C(=O)C2=CN(CCc3ccccn3)C(c3ccc(OC)cc3)=CC2=C(Br)C1=O (stereo not drawn) | 99* | -2 | 33 | -1 | -6 | 41
COc1ccc(NC2=Nc3cccc4cccc2c34)cc1 | 75* | -1 | 2 | -1 | -2 | 23
CCN(CC)CCCNc1ccc2ncn3c4ccc(O)cc4c(=O)c1c23 | 80* | x | 29 | -5 | x | -13
COc1cccc(CN(Cc2ccco2)C(c2ccc(F)cc2)c2nnnn2C(C)(C)C)c1 (stereo not drawn) | 3 | 5 | 6 | -1 | 5 | x
O=C1C(=Cc2cccc(O)c2O)SC(=S)N1CCCN1CCOCC1 | 70* | x | x | -4 | x | 50* | Diaph ctr 10uM=-12;Diaph ctr 30uM=-6
O=C(Nc1ccc(Oc2cccnc2)cc1)c1cccc([N+](=O)[O-])c1 | 61* | -4 | 4 | 0 | -7 | 29
O=C(CC(=O)Nc1cccc(Cl)c1)N/N=C\c1ccccc1 | 84* | -7 | 3 | 5 | -8 | 41
O=C(CSc1nc(-c2ccccc2)nc2c1Cc1ccccc1O2)Nc1ccc(C(=O)O)cc1 | -36 | x | 32 | 1 | x | x
CCOC(=O)C1CCN(S(=O)(=O)c2ccc3c(c2)CCCN3C(C)=O)CC1 | 1 | 2 | -8 | 4 | 0 | x
C=CC[C@H]1C=C[C@@H](C(C(=O)OC)C(=O)OC)CN1C(C)=O | -3 | x | -4 | -2 | x | x
C[C@H]1CCCCO[C@H](CN(C)S(=O)(=O)c2cn(C)cn2)[C@@H](C)CN([C@@H](C)CO)C(=O)c2cc(NS(=O)(=O)c3ccccc3)ccc2O1 | 25 | x | x | 4 | x | x
COc1ccccc1OCCCn1cc(C#N)c2ccccc21 | 113* | -4 | 3 | -2 | -3 | 69* | Diaph ctr 10uM=65*;Diaph ctr 30uM=58*
CNC(=S)N(CCc1c(C)[nH]c2ccc(C)cc12)Cc1cccnc1 | 10 | -4 | -4 | 0 | -7 | x
CCOC(=O)c1cnc2ccc(OCC)cc2c1NCc1ccccc1 | 66* | 0 | 1 | 2 | 0 | -7
CCOc1cc(CN2CCCC(CNC(=O)c3ccc(F)cc3)C2)ccc1OC (stereo not drawn) | -8 | 1 | -7 | 0 | -5 | x
